Runt-SMMHC FRET: inhibitors of human RUNX1 Runt domain binding to CBFb-SMMHC; 220,000 tested, 0.74% active; inhibition, % at 20 µM; Cerulean-Runt/Venus-CBFb-SMMHC FRET ratio 530/480, 1 h;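 active = mean inhibition across duplicate retests at 20 µM reaching about 50%, limit read from the data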;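 also: 0% = DMSO wells and 100% = wells with excess untagged CBFb-SMMHC; inhibitors lower the FRET ratio by blocking Runt binding to CBFb-SMMHC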
HMGR II inh: E. faecalis class II HMG-CoA reductase inhibition | 190,000 tested, 0.41% active | purified E. faecalis HMGR, NADPH absorbance 340 nm kinetic | AID 1066 | inhibition, % at 10 µM;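 active = inhibition above a set limit, the median over all tested compounds plus 3 SD, cut at about 9.5% in these data; inconclusive = no clear call, values can overlap the other calls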;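 also: enzyme runs in reverse so mevalonate oxidation gives rising NADPH absorbance; 0% = complete reaction with DMSO and 100% = background rate lacking mevalonate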
Runt-CBFb FRET: inhibitors of human RUNX1 Runt domain binding to CBFb. inhibition, % at 20 µM. Q01196+Q13951. 220,000 tested, 0.46% active. Cerulean-Runt/Venus-CBFb FRET ratio 530/480, 1 h;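 active = inhibition over about 50% at 20 µM in the single-dose screen, limit read from the data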;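 also: 0% = DMSO wells and 100% = excess unlabeled CBFb competitor control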
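Schedule: protein complex preformed 1 h, compound exposure 1 h, room temperature, dark; test system: Cerulean-labeled Runt domain protein; amount: 100 nM per protein; buffer or medium: Tris 50 mM pH 7.5, KCl, K2SO4, 0.01% BSA; read-out: loss of energy transfer signal; detection: FRET fluorescence; controls: 5 µM unlabeled CBFb as full-inhibition high control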
Wee1 degr inh: human Wee1 degradation inhibition, primary screen; 220,000 tested, 1.2% active; P30291; reporter increase, % at 5 µM; HeLa Luc-Wee1K328M stability, luciferase luminescence; 100% = proteasome inhibitor MG132 effect;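 active = activation above the mean of all tested compounds plus 3 SD, set per screening run, cut at about 8.8% in these data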;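 also: cells exposed to compound for 20 h before luminescence read; 0% = DMSO alone and 100% = MG132 at 30 µM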
RanGTP-Imp inh: disruptors of Ran-importin-beta complex formation – biochemical, FRET, CFP-Ran, YFP-importin-beta, homogeneous, primary screen. cell-free CFP-Ran/YFP-importin-beta FRET ratio. inhibition, % (test concentration not listed). 300,000 tested, 1.1% active;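 active = more than half of the replicate wells show a fall in the fluorescence ratio signal beyond about 16%, limit read from the data, passing the limit was not always enough; inconclusive = exactly half of the replicate wells pass the set limit; inactive = fewer than half of replicates pass the limit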;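 also: 0% = DMSO wells and 100% = Ran loaded with GDP instead of GTP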
PHOSPHO1 inh: inhibitors of human PHOSPHO1 phosphatase; Q8TCT1; recombinant PHOSPHO1, absorbance phosphatase assay; inhibition, % at 13.3 µM; 290,000 tested, 1.1% active; AID 1565; in the data active = inhibition above about 60%
Target sequence (Q8TCT1 whole entry, looked up): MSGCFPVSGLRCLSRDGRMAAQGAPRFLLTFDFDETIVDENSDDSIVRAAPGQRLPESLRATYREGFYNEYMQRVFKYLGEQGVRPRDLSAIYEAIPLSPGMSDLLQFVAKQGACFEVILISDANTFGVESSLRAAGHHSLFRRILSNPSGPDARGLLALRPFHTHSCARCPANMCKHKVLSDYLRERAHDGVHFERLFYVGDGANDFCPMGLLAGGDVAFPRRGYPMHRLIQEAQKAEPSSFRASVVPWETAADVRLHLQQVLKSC
Wee1 stab conf: human Wee1 degradation inhibition, confirmation | shares compounds with Wee1 degr inh | HeLa Luc-Wee1K328M degradation, luminescence; vehicle 0%, proteasome-blocked wells 100% | activation, % at 5 µM | 1,100 tested, 4% active | AID 1410; in the data active = activation above about 8.9%
Starred values were filed as active, the others as inactive; ? = inconclusive; nt = not tested or not shown. Only some compounds are listed: those with a hit (about 3.4% of all), similar ones and a draw of the others.

SMILES | Runt-SMMHC FRET | HMGR II inh | Runt-CBFb FRET | Wee1 degr inh | RanGTP-Imp inh | PHOSPHO1 inh | Wee1 stab conf
CC(=O)O/N=C/c1c(NCc2ccccc2)nc2c(C)cccn2c1=O | 0 | nt | 6 | 12* | 2 | 24 | 2
C/C(=N\NC(=O)CCc1ccccc1)C1C(=O)c2ccccc2C1=O | nt | -11 | nt | 13* | -4 | 8 | -1
Cn1c(NC(=O)Cc2cccc3ccccc23)cc(=O)n(C)c1=O | -2 | 4 | 0 | 13* | -7 | 8 | -2
Cc1ccc(S(=O)(=O)c2cc3c(=O)n4ccccc4nc3n(CC3CCCO3)c2=N)cc1 (centres undefined) | nt | nt | nt | 1 | nt | nt | nt
COc1ccccc1C(=O)N1CCN(CCNC(=O)C(=O)Nc2ccc(Br)c(C)c2)CC1 | nt | nt | nt | nt | 0 | 34 | nt
O=C(CC(=O)c1ccccc1O)c1cccc(F)c1 | 5 | -11 | 1 | 11* | ? | 2 | 4
CC(=O)Nc1ccc(NC(=O)Cn2cnc(S(=O)(=O)N3CCOCC3)c2)cc1 | nt | nt | nt | nt | 2 | 17 | nt
Cc1ccc(OCc2nnc(NC(=O)c3ccco3)s2)cc1 | -2 | -4 | 2 | -2 | 2 | 5 | nt
O=C(Nc1nccs1)C1CCCN1/C=C/C(=O)C(F)(F)F (centres undefined) | nt | nt | nt | nt | 4 | 44 | nt
O=C(NC1CCCC1)C(c1ccncc1)N(C(=O)Cc1cccs1)c1cccc(F)c1 (centres undefined) | nt | nt | nt | nt | -1 | 28 | nt
CC(C)(CNC(=O)C1CCCC1)CNC(=O)C1CCCC1 | 1 | 1 | -1 | 11* | 11 | 2 | 2
COC(=O)c1cc(C)nc(N)c1C#N | 10 | -4 | 9 | 0 | 2 | 23 | nt
CCOc1ccc(-c2cc(C(=O)NN3CCN(C)CC3)c3cc(Cl)ccc3n2)cc1 | -8 | -5 | 0 | 11* | 0 | -31 | 1
O=C(Nc1ccc(F)cc1)C(Cc1ccccc1)n1cccc1 (centres undefined) | -1 | nt | -1 | 12* | -1 | 43 | 0
CNc1nnc(Sc2ncccc2[N+](=O)[O-])s1 | 0 | nt | 4 | 0 | 4 | 38 | nt
O=S(=O)(Nc1nc2ccccc2nc1Nc1ccc2c(c1)OCO2)c1ccccc1 | -1 | -8 | 0 | 14* | -1 | 3 | -1
Cc1nc2ccccn2c1-c1csc(Nc2cccc(O)c2)n1 | nt | 0 | nt | 13* | -2 | 28 | 11*
CN(C)c1ccc(-c2nn3c(-c4ccc(Cl)cc4)nnc3s2)cc1 | 6 | -7 | 2 | -2 | ? | 25 | nt
CC(C)CC(=O)NC(c1ccccc1Cl)c1c(O)ccc2ccccc12 (centres undefined) | -5 | -1 | 3 | 21* | 4 | -7 | 2
O=C(NN=C1C2CC3CC(C2)CC1C3)c1ccccc1O | 2 | nt | 0 | -4 | -2 | 19 | nt
Cn1nc(C(=O)Nc2cccc(C(F)(F)F)c2)ccc1=O | 1 | -1 | 0 | 11* | nt | 37 | 1
O=C(CSc1nc2ccccc2c(=O)n1-c1ccc(F)cc1)Nc1ccc(Cl)c(S(=O)(=O)N2CCOCC2)c1 | 0 | -2 | -5 | 14* | 0 | 10 | 4
Cc1ccc(-n2cccc2C(=O)NS(=O)(=O)c2ccc(C)cc2)cc1 | -3 | nt | 0 | 4 | 7 | 8 | nt
CC(C)(C)NC(=O)NCCc1ccccc1 | 0 | nt | 0 | 13* | -6 | 20 | -1
Cn1c(Cc2cccs2)nnc1SCC(=O)N1CCCc2ccccc21 | 0 | -3 | 0 | -1 | -3 | 12 | nt
Nc1ccccc1C(=O)N/N=C1/C2CN3CCN(C2)CC1(Cc1ccccc1)C3 | 0 | -4 | -1 | 13* | 0 | 4 | 0
O=C(COc1ccc(Br)cc1Br)NC(=O)NC1CCCC1 | 3 | 1 | 1 | 2 | ? | 12 | nt
CCc1nnc(NC(=O)CCc2c[nH]c3ccccc23)s1 | 12 | -4 | 2 | 15* | -1 | 20 | 2
COc1ccc(NC(=O)CN2CCC(NC(=O)C3CCCCC3)CC2)cc1 | -6 | -6 | -2 | 15* | 0 | 1 | 1

Compound activity from PubChem BioAssay.
